Data set [1] has as its target T1, 5-hydroxytryptamine receptor 1A (Homo sapiens, UniProt P08908).
T1 sequence (P08908 whole entry): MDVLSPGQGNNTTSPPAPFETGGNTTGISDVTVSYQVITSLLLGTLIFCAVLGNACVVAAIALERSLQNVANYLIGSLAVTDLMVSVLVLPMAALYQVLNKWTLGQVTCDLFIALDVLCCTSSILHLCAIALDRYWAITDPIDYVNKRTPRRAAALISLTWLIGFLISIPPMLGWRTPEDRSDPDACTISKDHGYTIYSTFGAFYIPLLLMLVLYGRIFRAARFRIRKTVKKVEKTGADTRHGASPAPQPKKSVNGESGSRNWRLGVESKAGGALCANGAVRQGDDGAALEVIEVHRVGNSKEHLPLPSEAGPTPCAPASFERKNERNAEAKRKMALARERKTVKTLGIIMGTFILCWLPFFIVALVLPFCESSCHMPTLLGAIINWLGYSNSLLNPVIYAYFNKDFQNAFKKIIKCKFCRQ
Put plainly: In vitro potency at human 5-hydroxytryptamine 1A receptor in inhibiting forskolin-stimulated accumulation of intracellular cAMP. In kind it is functional, cell-based. The gist of the method:
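CHO cells stably expressing human 5-HT1A receptor, grown in α-DMEM + 10% fetal calf serum, seeded 3 days before assay. Labelled with [3H]adenine (2 μCi/mL) for 2 h, rinsed with PBS/10 mM IBMX, then stimulated 10 min with forskolin (10^-7 M) plus compound at various concentrations, in quadruplicate. TCA extraction; [3H]cAMP separated on Dowex/alumina columns, scintillation counting. EC50 from three independent experiments.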

Data set [2] deals with T2, D(2) dopamine receptor (Rattus norvegicus, UniProt P61169). Put plainly: In vitro displacement of [3H]spiperone from Dopamine receptor D2 binding site in rat striatum. (Displacement assays read how much labelled ligand stays bound in the presence of the test substance.)
Data set [3] has as its target T3, 5-hydroxytryptamine receptor 1A (Rattus norvegicus, UniProt P19327).
T3 sequence (P19327 whole entry): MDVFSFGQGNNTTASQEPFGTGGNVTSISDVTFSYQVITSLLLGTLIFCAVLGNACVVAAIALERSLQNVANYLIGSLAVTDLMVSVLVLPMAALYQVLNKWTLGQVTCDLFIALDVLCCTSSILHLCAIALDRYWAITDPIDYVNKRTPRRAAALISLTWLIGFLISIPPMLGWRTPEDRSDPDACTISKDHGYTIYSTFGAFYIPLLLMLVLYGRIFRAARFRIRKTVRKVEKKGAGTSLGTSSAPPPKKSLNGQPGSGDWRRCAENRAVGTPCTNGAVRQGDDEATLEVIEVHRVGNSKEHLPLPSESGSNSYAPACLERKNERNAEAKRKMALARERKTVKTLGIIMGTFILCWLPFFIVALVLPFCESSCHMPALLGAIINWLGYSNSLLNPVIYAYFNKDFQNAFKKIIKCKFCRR
The experiment in a line: Binding affinity was evaluated by determining in vitro displacement of [3H]8-OH-DPAT from the central 5-hydroxytryptamine 1A receptor recognition site in rat frontal cortex homogenate. It is filed as tissue-based.

Data set [4] deals with T2, D(2) dopamine receptor. The experiment in a line: pKi value against rat Dopamine receptor D2.
Data set [5] is described as follows: Partition coefficient (logP). It is filed as physicochemical. The conditions noted are these: octanol/water. The gist of the method:
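Retention factor k converted via calibration with 10 reference compounds (log Pow 2.1–5.7). Values below 2.1 extrapolated; interpolated values carry 95% confidence interval ±0.4.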

Data set [6] has as its target T3, 5-hydroxytryptamine receptor 1A. Put plainly: pKi value against rat 5-hydroxytryptamine 1A receptor.

pEC50, pKi: −log10 of the molar value.

T2 sequence (P61169 whole entry): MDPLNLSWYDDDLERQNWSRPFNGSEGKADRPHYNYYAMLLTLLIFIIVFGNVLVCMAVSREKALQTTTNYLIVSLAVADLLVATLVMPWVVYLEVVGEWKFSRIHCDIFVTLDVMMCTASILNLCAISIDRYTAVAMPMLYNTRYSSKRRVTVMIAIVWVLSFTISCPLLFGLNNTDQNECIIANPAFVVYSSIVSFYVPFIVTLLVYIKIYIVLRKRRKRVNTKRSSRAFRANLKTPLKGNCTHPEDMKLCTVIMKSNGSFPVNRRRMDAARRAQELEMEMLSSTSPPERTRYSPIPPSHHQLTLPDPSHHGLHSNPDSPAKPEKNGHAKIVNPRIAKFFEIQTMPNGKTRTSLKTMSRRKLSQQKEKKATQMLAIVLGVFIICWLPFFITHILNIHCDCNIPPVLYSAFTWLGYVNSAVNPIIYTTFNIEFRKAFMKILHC

On to `O=C(NCCN1CCN(c2cccc3c2OCCO3)CC1)c1ccc(F)cc1`, for which, in data set [1], the pEC50 was 9.05. In addition, in data set [2], the pKi is 7.85.
Consider `O=C(NCCN1CCN(c2ccccc2)CC1)c1ccc(F)cc1`, for which the pKi in data set [3] is 8.31.
In the case of `O=C(NCCN1CCN(c2cccc3c2OCC(CO)O3)CC1)c1ccc(F)cc1` (single isomer, unassigned) [FLESINOXAN], the pKi in data set [2] was 6.85; in data set [3], 8.77.
Turning to `COc1ccccc1N1CCN(CCCOc2ccc(F)cc2)CC1`, the negative-log Ki (pKi) in data set [2] is 8.48; in data set [4], 8.50; in data set [3], 8.47; in data set [6], 8.50. This compound also displayed a logP in data set [5] of 4.1.
Consider `COc1ccccc1N1CCN(CCNC(=S)C2CCCCC2)CC1`, for which the pKi in data set [2] is 8.19; in data set [4] it was 8.20; in data set [3], 9.49; in data set [6], 9.50. The same compound yielded a logP in data set [5] of 3.7.
With `COc1ccccc1N1CCN(CC/C=C/c2ccc(F)cc2)CC1`, the pKi in data set [2] was 8.39; in data set [4], 8.40; in data set [3] it was 8.74; in data set [6] it was 8.70. In addition, the logP in data set [5] worked out at 4.7.
Turning to `COc1ccccc1N1CCN(CCCC(O)c2ccc(F)cc2)CC1` (stereo not drawn) [ANISOPIROL], the pKi in data set [2] is 8.47; in data set [4], 8.50; in data set [3], 8.60; in data set [6], 8.60. For the same compound, the lipophilicity (logP) in data set [5] was determined as 3.4.
In the case of `COc1ccccc1N1CCN(CCNC(=O)C2CCCCC2)CC1`, the pKi is 7.64 in data set [2], 7.90 in data set [4], 9.10 in data set [3] and 9.10 in data set [6]. In data set [5], the logP amounted to 2.8.
Turning to `COc1ccccc1N1CCN(CCNC(=O)c2ccco2)CC1`, the negative-log Ki (pKi) in data set [2] is 7.14; in data set [4], 7.10; in data set [3], 7.74; in data set [6], 7.70. Moreover, in data set [5], the lipophilicity (logP) is 1.6.
Turning to `COc1ccccc1N1CCN(CCNC(=O)c2ccccc2)CC1`, the pKi in data set [2] is 7.89; in data set [4] it was 7.90; in data set [3] it was 8.89; in data set [6], 8.90. In data set [5], this compound had a log partition coefficient (logP) of 2.2.
Turning to `COc1ccccc1N1CCN(CCCC(=O)c2ccc(F)cc2)CC1` [FLUANISONE], the negative logarithm of the Ki (pKi) in data set [2] is 8.51; in data set [4] it was 8.60; in data set [3], 9.00; in data set [6], 9.00. Besides, the logP in data set [5] was determined as 3.6.
In the case of `COc1ccccc1N1CCN(CCNC(C)=O)CC1`, the pKi is 5.96 in data set [2], 6.00 in data set [4], 6.10 in data set [3] and 6.10 in data set [6]. This compound showed a logP in data set [5] of 0.5.
`COc1ccccc1N1CCN(CCNC(=N)C2CCCCC2)CC1`: the pKi in data set [2] was 6.89; in data set [4], 6.90; in data set [3], 8.35; in data set [6], 8.30. Moreover, in data set [5], the logP amounted to 3.4.
Regarding `COc1ccccc1N1CCN(CCOCc2ccc(F)cc2)CC1`, the pKi in data set [2] is 8.00; in data set [4], 8.00; in data set [3] it was 7.66; in data set [6], 7.70. The compound also registered a logP in data set [5] of 3.6.
In data set [1], `CC1CN(c2cccc3c2OCCO3)CC(C)N1CCNC(=O)c1ccc(F)cc1` (stereo not drawn) had a pEC50 of 9.11.
For the compound `c1cc(N2CCNCC2)c2occc2c1`, the pKi in data set [2] was 6.11.
For the compound `COc1ccccc1N1CCN(CCNC(=O)c2ccc(F)cc2)CC1`, the pKi in data set [3] and in data set [6] was 9.00 each time. The compound further registered a logP in data set [5] of 2.5.
Regarding `COc1ccccc1N1CCN(CCCCc2ccc(F)cc2)CC1`, the pKi in data set [2] was 8.48; in data set [4], 8.50; in data set [3], 8.96; in data set [6], 9.00. For the same compound, the logP in data set [5] came to 4.8.
`c1ccc(N2CCNCC2)cc1` [PHENYLPIPERAZINE]: the pKi in data set [2] is 5.17.
With `O=C(NCCN1CCN(c2cccc3ccoc23)CC1)c1ccc(F)cc1`, in data set [2], the pKi is 8.28.
As for `COc1ccccc1N1CCN(CCNC(=O)c2ccc[nH]2)CC1`, the pKi was 7.19 in data set [2], 7.20 in data set [4], 7.80 in data set [3] and 7.80 in data set [6]. The compound further gave a logP in data set [5] of 1.6.
Regarding `COc1ccccc1N1CCN(CCNC(=O)c2cccs2)CC1`, the pKi was 7.77 in data set [2], 7.80 in data set [4], 8.80 in data set [3] and 8.80 in data set [6]. Moreover, the logP in data set [5] was 2.
As for `OC[C@@H]1COc2c(cccc2N2CCNCC2)O1`, the pKi in data set [2] is below 5.00.
With `COc1ccccc1N1CCN(CCNC(=O)c2ccncn2)CC1`, the pKi in data set [2] was 6.60; in data set [4], 6.60; in data set [3], 7.82; in data set [6], 7.80. In addition, the logP in data set [5] worked out at 1.5.
Consider `COc1ccccc1N1CCN(CCNC(=O)c2cccnc2)CC1`, for which the negative logarithm of the Ki (pKi) in data set [2] was 6.24; in data set [4], 6.30; in data set [3], 6.85; in data set [6] it was 6.80. The compound further displayed a logP in data set [5] of 1.2.

The pEC50 is −log10 of the EC50, conventionally taken in molar units. For orientation: pKi means −log10 of the Ki, conventionally taken in molar units. For orientation: logP means the decadic logarithm of the partition coefficient of the neutral form, usually between octanol and water.
